In ChEMBL document CHEMBL1152800, “Aza-analogue dibenzepinone scaffolds as p38 mitogen-activated protein kinase inhibitors: design, synthesis, and biological data of inhibitors with improved physicochemical properties” (J Med Chem, 2009) one finds IC50, solubility and CHI data, which are given here for 16 compounds.

The target of data set [1] is Mitogen-activated protein kinase 14 (Homo sapiens, UniProt Q16539). As to the kind of experiment: Inhibition of p38alpha MAPK by cell-free enzyme immunosorbent assay.
Data set [2] in a line: Aqueous solubility in HCl/H2O at pH 1. The data set is classed as physicochemical.
Data set [3] can be described thus: Lipophilicity, CHI in methanol by fast-gradient HPLC. Format: physicochemical. The procedure, abridged: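 Chromatographic hydrophobicity index measured by fast-gradient reversed-phase HPLC with methanol as organic modifier. The index is calculated from the compound's retention time. It approximates the volume percentage of methanol needed for equal distribution of the compound between mobile and stationary phases.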

In brackets after ≈: the same amount, converted by molar mass. Some results are limits rather than exact numbers.

Chain of Mitogen-activated protein kinase 14 (Q16539 whole entry): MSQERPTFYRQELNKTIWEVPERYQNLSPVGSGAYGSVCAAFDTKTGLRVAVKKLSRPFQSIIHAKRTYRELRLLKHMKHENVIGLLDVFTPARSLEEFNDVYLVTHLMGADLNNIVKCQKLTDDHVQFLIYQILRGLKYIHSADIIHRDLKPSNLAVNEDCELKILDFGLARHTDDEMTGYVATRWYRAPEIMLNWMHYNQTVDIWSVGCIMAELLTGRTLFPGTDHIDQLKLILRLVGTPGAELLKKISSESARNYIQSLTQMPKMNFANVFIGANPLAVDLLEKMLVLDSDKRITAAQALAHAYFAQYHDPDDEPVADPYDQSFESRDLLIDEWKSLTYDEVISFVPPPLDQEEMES

In the case of `Nc1cc(F)ccc1Nc1ccc2c(c1)OCc1ccccc1C2=O`, half-maximal inhibition in data set [1] (IC50) was put at 40 nM.

Turning to `Nc1ccccc1Nc1ccc2c(c1)CCc1ccccc1C2=O`, the solubility – broadly, how much of the substance goes into solution per volume – in data set [2] was less than 10 µg/mL. Besides, the CHI in data set [3] is recorded as 82.6%.

In the case of `Nc1ccccc1Nc1ccc2c(c1)OCc1ccccc1C2=O`, in data set [3], the CHI came to 75.2%.

As for `Nc1cc(F)ccc1Nc1ccc2c(c1)CCc1ccccc1C2=O`, the CHI in data set [3] was 82.8%. For the same compound, half-maximal inhibition in data set [1] (IC50) was put at 130 nM.

The compound `Nc1ccccc1Nc1ccc2c(=O)c3cnccc3ccc2c1` displayed a CHI in data set [3] of 71.4%. Besides, in data set [1], the IC50 (commonly the midpoint of a concentration-inhibition curve) stood at 1950 nM.

In the case of `Nc1ccccc1Nc1ccc2c(c1)CCc1cccnc1C2=O`, in data set [3], the CHI turned out to be 65.8%. Also, the IC50 in data set [1] stood at 440 nM.

As to `Nc1ccccc1Nc1ccc2c(=O)c3cccnc3ccc2c1`, the CHI in data set [3] turned out to be 73.4%. In data set [1], this compound registered a 50% inhibitory concentration (IC50) of 1080 nM.

In data set [3], `O=c1c2ccc(Nc3ccc(F)cc3F)cc2ccc2ncccc12` gave a CHI of 82.9%. The IC50 in data set [1] amounted to 330 nM.

For `Nc1ccccc1Nc1ccc2c(c1)CCc1ncccc1C2=O`, in data set [2], the solubility came to 1200 µg/mL (≈ 3800 µM). Further, in data set [3], the CHI is given as 73.9%. Moreover, the IC50 in data set [1] is 310 nM.

The compound `Nc1ccccc1Nc1ccc2c(c1)OCc1ncccc1C2=O` showed a CHI in data set [3] of 69%. Further, inhibition in data set [1] was half-maximal at 2680 nM (IC50).

`Nc1cc(F)ccc1Nc1ccc2c(c1)OCc1ncccc1C2=O`: the CHI in data set [3] is recorded as 70.9%. This compound also registered an IC50 in data set [1] of 2730 nM.

Compound `Nc1cc(F)ccc1Nc1ccc2c(c1)CCc1ncccc1C2=O` yielded a CHI in data set [3] of 72.9%. This compound showed an IC50 in data set [1] of 1190 nM.

Take `O=C1c2ccccc2CCc2cc(Nc3ccc(F)cc3F)ccc21`: in data set [2], the solubility is less than 10 µg/mL. Also, the CHI in data set [3] turned out to be 88.1%. Also, in data set [1], half-maximal inhibition (IC50) was put at 130 nM.

In data set [2], `O=C1c2ccc(Nc3ccc(F)cc3F)cc2CCc2ncccc21` gave a solubility of 486 µg/mL (≈ 1440 µM). In addition, the CHI in data set [3] was found to be 81.2%. This compound returned an IC50 in data set [1] of 240 nM.

Take `O=c1c2ccccc2ccc2cc(Nc3ccc(F)cc3F)ccc12`: in data set [3], the CHI is recorded as 88.7%. In data set [1], this compound had an IC50 of 2530 nM.

In turn, `O=C1c2ccc(Nc3ccc(F)cc3F)cc2OCc2ncccc21` gave a CHI in data set [3] of 83.2%. This compound also came in with an IC50 in data set [1] of 180 nM.
